TLR4 MyD88 comp: inhibitors of human TLR4-MyD88 binding; O00206+Q99836; HeLa CL3-4 TLR4/MyD88 BLA complementation, FRET ratio; inhibition, % at 8.4 µM; 200,000 tested, 0.18% active; AID 861; in the data active means inhibition above about 25%;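 further: 0% = vehicle and 100% = reference inhibitor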
Target sequence (O00206 whole entry, looked up): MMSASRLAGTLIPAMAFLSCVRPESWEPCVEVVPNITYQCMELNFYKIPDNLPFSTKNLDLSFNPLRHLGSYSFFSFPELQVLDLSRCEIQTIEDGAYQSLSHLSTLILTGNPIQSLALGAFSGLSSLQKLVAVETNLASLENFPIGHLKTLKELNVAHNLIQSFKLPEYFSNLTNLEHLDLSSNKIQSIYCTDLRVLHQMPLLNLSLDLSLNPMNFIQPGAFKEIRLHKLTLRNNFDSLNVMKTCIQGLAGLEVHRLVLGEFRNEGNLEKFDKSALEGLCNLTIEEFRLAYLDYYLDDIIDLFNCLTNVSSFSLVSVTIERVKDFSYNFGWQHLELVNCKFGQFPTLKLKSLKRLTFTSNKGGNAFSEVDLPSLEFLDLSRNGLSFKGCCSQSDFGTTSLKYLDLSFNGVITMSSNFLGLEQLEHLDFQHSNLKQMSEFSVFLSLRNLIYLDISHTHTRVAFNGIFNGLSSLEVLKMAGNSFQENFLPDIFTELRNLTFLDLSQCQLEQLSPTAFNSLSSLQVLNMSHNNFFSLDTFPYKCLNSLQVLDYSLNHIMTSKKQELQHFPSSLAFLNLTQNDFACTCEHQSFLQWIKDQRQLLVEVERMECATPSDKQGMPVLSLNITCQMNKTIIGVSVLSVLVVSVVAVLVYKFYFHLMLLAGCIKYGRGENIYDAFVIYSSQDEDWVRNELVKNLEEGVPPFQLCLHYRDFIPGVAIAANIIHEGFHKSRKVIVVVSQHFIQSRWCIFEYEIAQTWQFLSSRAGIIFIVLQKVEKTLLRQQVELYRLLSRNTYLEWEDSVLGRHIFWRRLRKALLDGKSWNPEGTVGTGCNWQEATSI
Target sequence (Q99836 whole entry, looked up): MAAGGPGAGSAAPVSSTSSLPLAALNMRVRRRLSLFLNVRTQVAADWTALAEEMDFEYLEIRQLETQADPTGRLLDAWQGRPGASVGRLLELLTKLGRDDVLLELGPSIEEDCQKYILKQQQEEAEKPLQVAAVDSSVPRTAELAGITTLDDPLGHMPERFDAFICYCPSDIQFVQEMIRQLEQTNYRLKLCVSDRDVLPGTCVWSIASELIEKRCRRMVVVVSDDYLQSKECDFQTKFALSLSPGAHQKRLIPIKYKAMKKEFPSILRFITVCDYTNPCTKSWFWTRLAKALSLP
NOD2 RIPK2 PPI: inhibitors of human NOD2-RIPK2 interaction; O43353; CHO BLA complementation NOD2-RIPK2, CCF4 ratio; inhibition, % at 4.98 µM; 360,000 tested, 0.38% active; in the data active means inhibition above about 21%;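 further: 0% = vehicle only and 100% = reference blocker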
TLR9-MyD88 block: TLR9-MyD88 interaction inhibition. CHO BLA complementation TLR9-MyD88, CCF4 FRET ratio. inhibition, % at 4.98 µM. 340,000 tested, 0.21% active;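 active means inhibition above the mean over all tested compounds plus 3 SD, cut at about 21% in these data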;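 further: 0% = DMSO only wells and 100% = clavulanate BLA inhibitor control wells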
CHOP inh: blocks CHOP induction under ER stress | CHO-K1 CHOP-promoter luciferase, tunicamycin-induced, 15-18 h | inhibition, % at 10 µM | 220,000 tested, 3.8% active;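 active means compounds that reduced the stress-induced luciferase reporter signal by more than about 70% of percent inhibition, limit read from the data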;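 further: 0% = tunicamycin plus vehicle and 100% = wells without tunicamycin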
XBP1 UPR activ: activators of adaptive arm of unfolded protein response (XBP1). CHO-XBP1 luciferase reporter, IRE1-XBP1 UPR activation, luminescence; percent of tunicamycin response, DMSO as zero. activation, % at 20 µM. 330,000 tested, 0.33% active;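 active means versus positive control, 20 µM dose yields 30% or more activation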;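 further: 100% = tunicamycin at 10 µg/mL and 0% = DMSO only wells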
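Material: CHO cell line with stable XBP1 luciferase reporter; buffer or medium: F12 medium containing 10% fetal bovine serum; compound: single point, 20 µM final compound, 1% DMSO; incubation: 6 h treatment, 37 °C; measured by: glow luminescence from Steady-Glo reagent; evaluation: activation, % of tunicamycin; control set: tunicamycin high, DMSO low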
UPR CHOP act: apoptotic UPR (CHOP) activation | activation, % at 10 µM | AID 449763 | 330,000 tested, 0.34% active | CHO-CHOP luciferase reporter, luminescence; percent of tunicamycin response over DMSO baseline;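 active means at 10 µM dose, activation of 40% or more, normalized to positive control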;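 further: 100% = tunicamycin at 10 µg/mL and 0% = DMSO alone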
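Test system: CHO CHOP reporter cells. Input: 500 CHO-CHOP cells per well. Medium: F12 with 10% FBS. Technique: luciferase luminescence. Measure: percent activation relative to tunicamycin control. Dosing: 10 µM compound, 0.5% DMSO. Timing: 16-18 h cell attachment, then 6 h compound exposure, 37 °C.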
CHOP confirm: confirmation of CHOP induction inhibitors. inhibition, % at 10 µM. CHO-CHOP promoter luciferase reporter, tunicamycin-induced, luminescence. shares compounds with CHOP inh. 2,100 tested, 45% active. AID 504437;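 active means mean of three repeat readings of reporter signal inhibition above a set limit, cut at about 70% in these data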;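 further: 0% = tunicamycin plus vehicle and 100% = wells lacking tunicamycin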
* hit, by the source's call; . = not tested or not shown. The full list was thinned out, with hits kept by preference.

SMILES	TLR4 MyD88 comp	NOD2 RIPK2 PPI	TLR9-MyD88 block	CHOP inh	XBP1 UPR activ	UPR CHOP act	CHOP confirm
CCOC(=O)Cc1csc(NC(=O)NC2(C(F)(F)F)Oc3cc(Cl)c(Cl)cc3O2)n1	-1.6	-5.7	-10.3	102.3*	7.2	-1.7	110.0*
CSc1cccc(NC(=O)C2CC(=O)N(c3ccc4c(c3)OCCO4)C2)c1 (configuration not stated)	.	6.6	-3.3	.	.	.	.
Oc1ccc(Br)cc1-c1cc(-c2ccccc2F)[nH]n1	-4.7	3.4	1.5	98.3*	3.3	4.9	99.7*
Cc1nn(Cc2c(Cl)cccc2Cl)c(C)c1NC(=O)c1cc(C(C)C)on1	-9.5	7.0	2.2	.	-3.2	0.5	95.5*
CC(C)c1cc(Cn2c3ccccc3c(=O)n2C(C)CBr)on1 (configuration not stated)	.	0.5	.	.	.	.	.
O=C(Cn1ncc(Cl)c(Cl)c1=O)N1CCN(Cc2ccccc2)CC1	24.4	17.8	10.2	107.2*	.	.	-168.9
CCC(C)C(CO)NCCCn1cnc2c(OC)ncnc21 (configuration not stated)	.	-23.4	-2.8	.	.	.	.
COc1ccc2nc3sc(C(=O)NCc4cccs4)c(N)c3cc2c1	0.6	.	.	102.0*	-2.0	-0.1	8.6
S=C(NCCCc1cnc[nH]1)NCCCN(Cc1ccc(Cl)cc1)c1ccc(Br)cn1	.	3.6	.	.	.	.	.
Cc1cc(NC(=O)CSc2nc3ccccc3[nH]2)n(-c2ccccc2)n1	.	-0.8	.	14.6	-1.0	-1.4	.
C[C@@H]1CN([C@H](C)CO)S(=O)(=O)c2ccc(-c3ccc(C(=O)N(C)C)cc3)cc2O[C@H]1CN(C)C(=O)Cc1ccccn1	.	-13.8	2.4	.	.	.	.
CC1(C(=O)Nc2ccc3c(c2)OCCO3)CCC(=O)N1CCOc1ccccc1 (configuration not stated)	.	-22.1	.	.	.	.	.
C=C(C)COc1ccc(-c2n[nH]c(C)c2-c2ccc(OC)cc2)c(O)c1	13.4	6.7	6.7	107.5*	-4.6	-0.9	28.8
O=C(CSc1nnc(SCc2cccc3ccccc23)s1)N/N=C/c1c[nH]c2ccccc12	-3.5	-5.9	-1.6	105.1*	2.6	0.0	34.0
COc1ccc(NC(=O)C2(C)Cc3c(-c4cccc(C(N)=O)c4)ccnc3O2)cc1OC (configuration not stated)	.	2.7	.	.	.	.	.
CCc1cc2c(=O)nc3n(c2s1)Cc1ccccc1/C3=C(/O)c1cccc([N+](=O)[O-])c1	1.2	0.0	13.6	20.0	1.6	3.0	.
COc1ccc2[nH]c3c(c2c1)CCN1C(=O)C(CC(=O)NCc2cccc(C(F)(F)F)c2)C[C@H](C(=O)N(C(C)C)C(C)C)[C@@]31C (some centres not stated)	.	-9.9	-12.3	.	11.9	3.1	.
CC(C)(C)c1cc(-c2nc(N)nc(N)n2)cc(C(C)(C)C)c1	-9.1	-2.1	-6.3	102.9*	-1.8	1.1	57.3
CC(NC(=O)CNC(=O)C1CCCCC1)c1ccc(S(N)(=O)=O)cc1 (configuration not stated)	.	-3.0	-4.1	.	-1.9	2.0	.
Cc1ccc(S(=O)(=O)CC#CCOC(=O)c2ccc([N+](=O)[O-])cc2)cc1	-3.6	.	.	106.9*	-0.8	-0.1	107.7*
CC1=NN(c2ccc(C)c(C)c2)C(=O)/C1=C\C=C\c1ccc([N+](=O)[O-])o1	10.1	-4.5	4.9	108.4*	1.1	25.2	20.7
Cc1nc2ccccc2c(=O)n1/N=C/c1cn[nH]c1-c1ccccc1	.	-4.2	.	9.1	1.5	-0.6	.
CCc1ccc(OCC(=O)NC(NC(=S)Nc2ccccc2)C(Cl)(Cl)Cl)cc1 (configuration not stated)	3.9	-9.7	0.1	105.1*	0.3	4.1	104.7*
COc1cc(C(O)c2nc(-c3ccccc3OC)cs2)ccc1F (configuration not stated)	.	0.1	.	.	.	.	.
COc1ccc(NCC(O)COc2ccc(C(C)(C)C)cc2)cc1 (configuration not stated)	4.0	16.2	1.2	104.3*	5.4	-0.6	56.6
SMILES	TLR4 MyD88 comp	NOD2 RIPK2 PPI	TLR9-MyD88 block	CHOP inh	XBP1 UPR activ	UPR CHOP act	CHOP confirm
Cc1ccn2cc(-c3cccc(NC(=O)C(C)C)c3)nc2c1	-1.6	-1.2	-11.5	-7.0	2.3	5.5	.
Cc1ccc(-c2cc(-c3ccc(C)o3)nc(N)c2C#N)cc1	-8.8	-7.5	2.6	100.7*	-6.9	-1.8	9.7
CN1CCN(C2=C(Cl)C(=O)c3ccccc3C2=O)CC1	.	-1.4	0.3	.	.	.	.
CCN1/C(=C\C(=S)Nc2ccccc2)Sc2ccccc21	4.0	3.0	-1.2	-25.5	5.9	3.9	.
CS(=O)(=O)c1ccc(C(=O)OCC(=O)N2CCOCC2)cc1[N+](=O)[O-]	.	9.9	.	.	.	.	.
Oc1ccc(Cl)cc1-c1cc(-c2ccccc2)n[nH]1	-2.3	4.8	-3.8	104.8*	5.8	1.2	81.5*
O=c1c(Cl)c(Cl)cnn1Cc1nnc(-c2ccc(Cl)cc2)o1	5.4	19.8	19.7	107.5*	.	.	37.7
Cc1cc(C)nc(NS(=O)(=O)c2ccc(NC(=O)c3ccccc3Br)cc2)n1	.	-0.4	-2.1	.	.	.	.
O=C(Nc1ccc(OC(F)F)c(Cl)c1)Nc1ccc2c(c1)OCO2	-19.2	10.0	13.8	106.0*	5.1	2.8	66.6
COc1ccc2sc3c(=O)[nH]c4ccccc4c3c2c1	11.1	-1.5	-5.8	97.2*	1.0	-1.2	45.7
CC1CCC(n2c(=S)[nH]c3ccccc3c2=O)CC1 (configuration not stated)	6.8	4.7	0.2	103.1*	3.6	2.7	104.2*
Cc1cccc(NC(=S)NC(NC(=O)OCc2ccccc2)C(Cl)(Cl)Cl)c1 (configuration not stated)	4.0	-3.2	-27.0	106.3*	-3.9	1.6	103.1*
CC/C(=N\Nc1ccccc1[N+](=O)[O-])c1ccc(O)cc1	-5.1	-8.5	.	99.6*	-0.5	2.4	25.7
C#CCN1[C@@H]2CCN(C2)c2cc(Br)ccc2S1(=O)=O	.	-2.1	1.0	.	.	.	.
O=C(/C=C/c1ccccc1)NCCOc1ccccc1	-10.8	2.0	10.1	-12.8	-0.9	4.5	.
O=C1Nc2ccccc2Oc2cc([N+](=O)[O-])cc(Oc3ccccc3)c21	-6.0	-2.9	-5.6	21.4	1.8	2.3	.
